Laboratory results as given in ChEMBL document CHEMBL1122026, “Antiestrogenic properties of substituted benz[a]anthracene-3,9-diols” (1982).

Tests used:
[1] = species: Rattus norvegicus; assay: Affinity constant was measured by inhibition of estrus in ovariectomized rats treated with 17-beta-estradiol at a dose of 5 mg; assay type: functional, organism-based
[2] = species: Rattus norvegicus; assay: Antiestrogenic potency was measured by inhibition of estrus in ovariectomized rats treated with 17-beta-estradiol at a dose of 5 mg; assay type: functional
Outline: (§1)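 Ovariectomized rats were given 17β-estradiol together with the test compound. Vaginal smears were taken 32 h later; rats with cornified epithelial cells in the smear were scored as in estrus. The 32 h time point was chosen from smears taken at 0, 8, 24, 32, 48, 56 and 72 h. Read-out: percentage of rats in estrus, and its inhibition.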

[3] = species: Rattus norvegicus; assay: Affinity constant was measured by inhibition of estrus in ovariectomized rats treated with 17-beta-estradiol; assay type: functional, organism-based
[4] = species: Rattus norvegicus; assay: Antiestrogenic potency was measured by inhibition of estrus in ovariectomized rats treated with 17-beta-estradiol at a dose of 0.5 mg; assay type: functional; outline: as §1

Row | SMILES | Ka [1] [M⁻¹] | Inhibition [2] [%] | Ka [3] [M⁻¹] | Inhibition [4] [%]
1 | Cc1c2ccc(O)cc2cc2ccc3cc(O)ccc3c12 | 4.3e+07 | 44 |  | 
2 | Cc1c2cc(O)ccc2cc2c1ccc1cc(O)ccc12 | 1.8e+09 | 22 |  | 
3 | C[C@]12CC[C@@H]3c4ccc(O)cc4CC[C@H]3[C@@H]1C[C@@H](O)[C@@H]2O |  |  | 7e+09 | 
4 | COc1ccc2c(c1)CCC(c1ccccc1)=C2c1ccc(OCCN2CCCC2)cc1 [NAFOXIDINE] |  |  |  | 44
5 | Cc1c2cc(O)ccc2c(C)c2c1ccc1cc(O)ccc12 | 1.7e+08 | 74 |  | 44
6 | Oc1ccc2cc3c(ccc4cc(O)ccc43)cc2c1 | 3e+07 | 12 |  | 
7 | CC(=O)Oc1ccc2c(ccc3c(C)c4cc(OC(C)=O)ccc4c(C)c32)c1 |  | 67 |  | 
